The source made the active and inactive calls. The rule behind the calls is not given here.

Assay [1] deals with T-24. Briefly: Induction of p16 gene expression in human T24 cells at 10 uM after 8 days by real time PCR. The format is functional, cell-based. The gist of the method:
(§1)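 T24 or HCT15 cells were treated continuously for 8 days at 1, 10 or 100 μM, with or without 100 μM thymidine. Drug and medium were renewed every 2–3 days. T24 cells were grown in McCoy's 5A with 10% FCS. Total RNA (5 μg) was reverse transcribed with random primers. p16 mRNA was measured by real-time RT-PCR and normalized to GAPDH.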
(In general: Quantitative PCR measures a nucleic acid by following its amplification.)

In assay [2] the test system is CFPAC-1. Briefly: Induction of p16 gene expression in human Cf-Pac-1 cells after 8 days by real time PCR in presence of 1 to 2 mM thymidine. The class given is functional, cell-based.
For assay [3], the system named is T-24. Briefly: Induction of p16 gene expression in human T24 cells at 100 uM after 8 days by real time PCR. The class given is functional, cell-based. The gist of the method: as §1
Assay [4] deals with CFPAC-1. The assay is described as follows: Induction of p16 gene expression in human Cf-Pac-1 cells at 1 uM after 8 days by real time PCR. The class given is functional, cell-based. The method in brief:
(§2)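 Cf-Pac-1 cells in IMDM/10% FCS were seeded 3×10^5/dish and treated continuously for 8 days from 24 hr after seeding. Medium and drug were refreshed every 2–3 days, with 100 μM thymidine, lower thymidine, or 100 μM uridine added. Total RNA (5 μg) was reverse transcribed with MMLV RT and random primers. p16 mRNA was measured by real-time RT-PCR and normalized to GAPDH.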

The test system of assay [5] is T-24. Briefly: Induction of p16 gene expression in human T24 cells at 1 uM after 8 days by real time PCR. The format is functional, cell-based. The method in brief:
as §1

The subject of assay [6] is CFPAC-1. The assay is described as follows: Induction of p16 gene expression in human Cf-Pac-1 cells at 10 uM after 8 days by real time PCR. The format is functional, cell-based. The method in brief:
as §2

In assay [7] the test system is CFPAC-1. Briefly: Induction of p16 gene expression in human Cf-Pac-1 cells at 100 uM after 8 days by real time PCR. The format is functional, cell-based. The gist of the method:
as §2

In assay [8] the test system is T-24. Briefly: Induction of p16 gene expression in human T24 cells after 8 days by real time PCR in presence of […]. The class given is functional, cell-based. The method in brief: as §1
Assay [9] relates to CFPAC-1. The assay is described as follows: Cytotoxicity against human Cf-Pac-1 cells assessed as increase in cell population doubling time at 100 uM after 8 days in presence of 100 uM thymidine. The format is functional. The gist of the method: (§3)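 Cf-Pac-1 cells grown in IMDM with 10% heat-inactivated FCS at 37°C, 5% CO2. Seeded 3×10^5 cells/10cm dish and treated 24 hr later. Medium and drug were renewed every 2–3 days. Cells were counted by Coulter counter every 2–3 days, with two plates averaged. Population doublings = log(harvested/seeded)/log2. Result is % increase in doubling time over untreated cells.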

Assay [10] relates to CFPAC-1. The assay is described as follows: Induction of hypomethylation at CPG-rich region of p16 in human Cf-Pac-1 cells at 10 uM after 8 days by quantitative Ms-SNuPE in presence of 100 uM thymidine. The class given is functional, cell-based. The gist of the method:
(§4)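 Cf-Pac-1 cells were treated with continuous redosing and received 100 μM thymidine. Genomic DNA (4 μg) was bisulfite-treated and then PCR-amplified: 94°C 3 min, then 40 cycles of 94°C/annealing/72°C, 45 s each. Annealing was 65°C for p16, 53°C for MAGEA1 and 58°C for D4Z4. Ms-SNuPE primer extension was 94°C 1 min, 50°C 30 s, 72°C 20 s.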

Assay [11] relates to CFPAC-1. The assay is described as follows: Induction of p16 gene expression in human Cf-Pac-1 cells at 10 uM by real time PCR in presence of […]. The format is functional, cell-based. The method in brief:
as §2

The test system of assay [12] is CFPAC-1. The assay is described as follows: Induction of hypomethylation at repeat sequence D4Z4 in human Cf-Pac-1 cells at 10 uM after 8 days by quantitative Ms-SNuPE in presence of 100 uM thymidine. The class given is functional, cell-based. The gist of the method: as §4
Assay [13] concerns CFPAC-1. Briefly: Induction of hypomethylation at CPG-poor promoter region of MAGEA1 gene in human Cf-Pac-1 cells at 10 uM after 8 days by quantitative Ms-SNuPE in presence of 100 uM thymidine. The class given is functional, cell-based. The gist of the method: as §4
Assay [14] has as its system CFPAC-1. The assay is described as follows: Induction of hypomethylation at repeat sequence D4Z4 in human Cf-Pac-1 cells at 100 uM after 8 days by quantitative Ms-SNuPE in presence of 100 uM thymidine. The format is functional, cell-based. The method in brief:
as §4

Assay [15] concerns CFPAC-1. The assay is described as follows: Cytotoxicity against human Cf-Pac-1 cells assessed as increase in cell population doubling time at 10 uM after 8 days in presence of 100 uM thymidine. The format is functional. The method in brief:
as §3

In assay [16] the test system is CFPAC-1. The assay is described as follows: Induction of hypomethylation at CPG-rich region of p16 in human Cf-Pac-1 cells at 100 uM after 8 days by quantitative Ms-SNuPE in presence of 100 uM thymidine. The format is functional, cell-based. The gist of the method: as §4
The subject of assay [17] is CFPAC-1. Briefly: Induction of p16 gene expression in human Cf-Pac-1 cells at 100 uM by real time PCR in presence of […]. The format is functional, cell-based. The gist of the method:
as §2

In assay [18] the test system is CFPAC-1. Briefly: Cytotoxicity against human Cf-Pac-1 cells assessed as increase in cell population doubling time at 1 uM after 8 days in presence of 100 uM thymidine. The class given is functional. The gist of the method:
as §3

Assay [19] concerns CFPAC-1. Briefly: Induction of hypomethylation at CPG-poor promoter region of MAGEA1 gene in human Cf-Pac-1 cells at 100 uM after 8 days by quantitative Ms-SNuPE in presence of 100 uM thymidine. The format is functional, cell-based. The method in brief:
as §4

Assay [20] has as its system HCT-15. Briefly: Induction of p16 gene expression in human HCT15 cells at 100 uM after 8 days by real time PCR in presence of […] thymidine. The class given is functional, cell-based. The gist of the method:
as §1

In the case of `C[C@H](NP(=O)(OC[C@H]1O[C@@H](n2cccnc2=O)C[C@@H]1O)Oc1ccccc1)C(=O)OCc1ccccc1` (stereo partly specified), the result in [1], in assay [2], in assay [3], in assay [4], in [5] and in assay [6] was inactive. For the same molecule, the outcome in assay [7] was inactive.
For the molecule `CC(C)(NP(=O)(OC[C@H]1O[C@@H](n2cccnc2=O)C[C@@H]1O)Oc1ccccc1)C(=O)OCc1ccccc1` (stereo partly specified), the outcome in [1], in assay [8], in assay [2], in assay [3], in assay [4] and in assay [5] was inactive. Besides, the result in assay [6] and in assay [7] was inactive.
Take `Cc1cn([C@H]2C[C@H](O)[C@@H](CO)O2)c(=O)[nH]c1=O` [DOXRIBTIMINE]: the Activity in [9] is 0%.
For `COC(=O)[C@H](C)NP(=O)(OC[C@H]1O[C@@H](n2cccnc2=O)[C@@H](F)[C@@H]1O)Oc1ccccc1` (stereo partly specified), the result in assay [1], in assay [2], in [3], in [4], in assay [5] and in assay [6] was inactive. Also, the outcome in assay [7] was inactive.
On to `COC(=O)[C@H](C)NP(=O)(OC[C@H]1O[C@@H](n2cccnc2=O)C[C@@H]1O)Oc1ccccc1` (stereo partly specified), for which the outcome in assay [1], in assay [2], in [3], in [4], in assay [5] and in assay [6] was inactive. Also, the outcome in assay [7] was inactive.
Turning to `CCOC(=O)C(C)(C)NP(=O)(OC[C@H]1O[C@@H](n2cccnc2=O)C[C@@H]1OP(=O)(NC(C)(C)C(=O)OCC)Oc1cccc2ccccc12)Oc1cccc2ccccc12` (stereo partly specified), the outcome in assay [1], in [8], in assay [2], in assay [3], in assay [4] and in [5] was inactive. Besides, the result in [6] and in assay [7] was inactive. For the same molecule, the outcome in [9], in [10], in assay [11], in assay [12] and in assay [13] was Active.
As to `C[C@H](NP(=O)(OC[C@H]1O[C@@H](n2cccnc2=O)[C@@H](F)[C@@H]1O)Oc1ccccc1)C(=O)OCc1ccccc1` (stereo partly specified), the outcome in [1], in assay [2], in assay [3], in assay [4], in assay [5] and in [6] was inactive. The result in assay [7] was inactive.
For the molecule `CCOC(=O)C(C)(C)NP(=O)(OC[C@H]1O[C@@H](n2cccnc2=O)C[C@@H]1O)Oc1cccc2ccccc12` (stereo partly specified), the outcome in [1], in assay [8], in assay [2], in assay [3], in [4] and in [5] was inactive. The outcome in [6] and in assay [7] was inactive. The result in [14], in assay [16], in assay [17], in assay [11] and in assay [19] was Active. Also, the Activity was determined as 81% in assay [15] and 58% in [18].
Regarding `CCOC(=O)[C@H](C)NP(=O)(OC[C@H]1O[C@@H](n2cccnc2=O)C[C@@H]1OP(=O)(N[C@@H](C)C(=O)OCC)Oc1ccc(Cl)cc1)Oc1ccc(Cl)cc1` (stereo partly specified), the outcome in assay [1], in assay [8], in assay [2], in assay [3], in assay [4] and in assay [5] was inactive. The outcome in [6] and in assay [7] was inactive.
Turning to `CC(C)(NP(=O)(OC[C@H]1O[C@@H](n2cccnc2=O)C[C@@H]1O)Oc1cccc2ccccc12)C(=O)OCc1ccccc1` (stereo partly specified), the outcome in [1], in assay [8], in [2], in assay [3], in assay [4] and in assay [5] was inactive. Besides, the outcome in [6] and in [7] was inactive. Besides, the Activity came to 23% in assay [9] and 36% in assay [15]. For the same molecule, the result in assay [14], in assay [16], in assay [17], in assay [11] and in assay [19] was Active.
With `O=c1ncccn1[C@@H]1O[C@H](CO)[C@@H](O)[C@H]1O` [ZEBULARINE], the Activity in [9] stood at 103%. The outcome in assay [20] was Active.
As for `CCOC(=O)[C@H](C)NP(=O)(OC[C@H]1O[C@@H](n2cccnc2=O)C[C@@H]1O)Oc1ccc(Cl)cc1` (stereo partly specified), the result in [1], in assay [8], in assay [2], in [3], in assay [4] and in [5] was inactive. For the same molecule, the outcome in [6] and in [7] was inactive.
As for `CC(C)(NP(=O)(OC[C@H]1O[C@@H](n2cccnc2=O)C[C@@H]1OP(=O)(NC(C)(C)C(=O)OCc1ccccc1)Oc1ccccc1)Oc1ccccc1)C(=O)OCc1ccccc1` (stereo partly specified), the result in [1], in [8], in [2], in [3], in assay [4] and in assay [5] was inactive. Also, the result in assay [6] and in assay [7] was inactive.

The record behind these values is ChEMBL document CHEMBL1140219, “Activation of p16 gene silenced by DNA methylation in cancer cells by phosphoramidate derivatives of 2'-deoxyzebularine” (2008).
